As usually defined, the Kd is the free concentration of one partner at which half of the binding sites on the other are occupied at equilibrium, for simple one-to-one binding.

The results in this text go back to PMC6981294 (Molecular cell, 2019).

Ends that are not written are not given here.

To fix the notation:
T1: PPP4R3A EVH1 domain (Homo sapiens, UniProt Q6IN85)
T1 sequence (Q6IN85 2-117): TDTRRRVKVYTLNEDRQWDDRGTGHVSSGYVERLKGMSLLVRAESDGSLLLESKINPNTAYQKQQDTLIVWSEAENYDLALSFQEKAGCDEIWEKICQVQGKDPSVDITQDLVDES

T2: CDC25A full length, recombinant (human, UniProt P30304 1-524)
T2 sequence (looked up): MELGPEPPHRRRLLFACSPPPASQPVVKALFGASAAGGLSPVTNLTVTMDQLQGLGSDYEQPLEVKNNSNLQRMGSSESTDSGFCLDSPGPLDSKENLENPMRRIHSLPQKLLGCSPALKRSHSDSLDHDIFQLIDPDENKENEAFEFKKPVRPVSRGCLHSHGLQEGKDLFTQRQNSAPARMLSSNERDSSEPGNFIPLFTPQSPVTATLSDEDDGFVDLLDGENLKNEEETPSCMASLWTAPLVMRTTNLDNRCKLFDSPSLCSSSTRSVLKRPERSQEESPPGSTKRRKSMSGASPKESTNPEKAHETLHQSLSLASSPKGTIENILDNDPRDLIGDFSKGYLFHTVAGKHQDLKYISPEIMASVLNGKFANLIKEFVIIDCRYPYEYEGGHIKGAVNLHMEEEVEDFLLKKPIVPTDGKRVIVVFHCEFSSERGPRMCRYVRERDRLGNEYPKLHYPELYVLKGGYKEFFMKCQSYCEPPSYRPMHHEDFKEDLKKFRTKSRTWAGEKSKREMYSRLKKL

T3: GST-WAPL 375-625 (human, UniProt Q7Z5K2 375-625)
T3 sequence (looked up): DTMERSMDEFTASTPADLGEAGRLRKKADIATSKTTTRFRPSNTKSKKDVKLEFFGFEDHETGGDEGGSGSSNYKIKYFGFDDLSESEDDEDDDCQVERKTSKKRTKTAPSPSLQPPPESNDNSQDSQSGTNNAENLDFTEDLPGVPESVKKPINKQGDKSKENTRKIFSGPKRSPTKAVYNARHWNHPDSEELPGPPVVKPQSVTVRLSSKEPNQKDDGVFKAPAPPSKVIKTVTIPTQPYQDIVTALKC

B1: model peptide P1: Ala (peptide)
chain: PFTAKVPAPPPS
B2: model peptide P4: Ala (peptide)
chain: PFTFKVAAPPPS
B3: MCE1 peptide MCE1-P2A (peptide)
chain: DPDTELMAPPPPKRPHPL
B4: MCE1 MxPP motif peptide (peptide)
peptide: DPDTELMPPPPPKRPHPL
B5: EVH1 domain of PPP4R3A (amino acids 2-117) (domain or fragment, human, UniProt Q6IN85 2-117, looked up)
chain: TDTRRRVKVYTLNEDRQWDDRGTGHVSSGYVERLKGMSLLVRAESDGSLLLESKINPNTAYQKQQDTLIVWSEAENYDLALSFQEKAGCDEIWEKICQVQGKDPSVDITQDLVDES

The first assay addresses T1, PPP4R3A EVH1 domain. Briefly: ITC of peptides with the EVH1 domain from PPP4R3A. The format is binding. Summed up: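 Peptide in syringe, titrated at 25 °C into cell holding EVH1 domain: one 0.4 μl injection, then 19 × 2 μl at 150 s spacing, stirring 750 rpm. Peptide-into-buffer controls run. Heats normalised per mole injectant, fitted to single-site model.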
For DPDTELMPPPPAKRPHPL [MCE1-P6A], the dissociation constant Kd stood at 1.4 µM.

As to DPDTELMPPPAPKRPHPL [MCE1-P5A], the affinity, expressed as Kd, was 1.49 µM.

DPDTELAPPPPPKRPHPL [MCE1-M1A] gave a Kd of 85.6 µM.

Regarding DPDTELMPAPPPKRPHPL [MCE1-P3A], the affinity, expressed as Kd, was 7.58 µM.

As to DPDTELMPPAPPKRPHPL [MCE1-P4A], the affinity, expressed as Kd, was 119 µM.

DPDTEAMPPPPPKRPHPL [MCE1-L(-1)A] showed a Kd of 3.78 µM.

The target in the next assay is B5. Briefly: ITC. Background: Isothermal titration calorimetry measures the heat released or taken up as one component is titrated into another.
On to B1, for which the Kd is 53 µM.

B2 registered a Kd of 53 µM.

The molecule B3 yielded a Kd of 7.93 µM.

In the case of B4, binding was put at a Kd of 0.98 µM.

A further assay deals with T2, CDC25A full length, recombinant. Kind of assay: ITC.
For B5, the binding result was “binds”.

Another assay has as its target T3, GST-WAPL 375-625. Kind of assay: ITC.
Turning to B5, the binding result is listed as “binds”.
